Experiment [1] in a line: Inhibition of porcine pancreatic elastase. Also on record: species or system Sus scrofa. The procedure, abridged:
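Porcine pancreatic elastase (75 µg/mL enzyme solution) preincubated with compound in Tris-HCl, pH 8.0, at 30 °C for 20 min. Then 2 mM N-succinyl-Ala-Ala-Ala-p-nitroanilide substrate solution added. Absorbance increase at 405 nm read over 3–30 min. Dose–response analysis, IC50 determined.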

The target in the next experiment is Prothrombin (Bos taurus) (UniProt P00735). Description: Inhibition of bovine plasma thrombin upto 30 uM. The experiment is classed as cell-free.
The species entered for experiment [2] is Sus scrofa. The experiment is described as follows: Selectivity for porcine elastase over porcine trypsin.
Experiment [3] can be described thus: Selectivity for bovine alpha chymotrypsin over human plasmin.
The nature of experiment [4]: Selectivity for porcine elastase over bovine thrombin.
The nature of experiment [5]: Selectivity for bovine alpha chymotrypsin over porcine trypsin.
A short description of experiment [6]: Inhibition of bovine pancreatic alpha chymotrypsin. Also on record: species or system Bos taurus. The method in brief:
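Bovine pancreatic α-chymotrypsin (1 mg/mL enzyme solution) in 50 mM Tris-HCl, 100 mM NaCl, 1 mM CaCl2, pH 7.8. Test solution added, then 2 mM N-succinyl-Gly-Gly-Phe-p-nitroanilide substrate solution. Absorbance increase at 405 nm followed for 30 min. Dose–response analysis, IC50 determined.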

Experiment [7] can be described thus: Selectivity for porcine elastase over human plasmin.
The species entered for experiment [8] is Sus scrofa. The experiment is described as follows: Inhibition of porcine pancreatic trypsin upto 30 uM. The method in brief:
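Porcine pancreatic trypsin (1 mg/mL enzyme solution) in 50 mM Tris-HCl, 100 mM NaCl, 1 mM CaCl2, pH 7.8. Test solution added, then 2 mM Nα-benzoyl-DL-arginine 4-nitroanilide hydrochloride substrate solution. Absorbance increase at 405 nm followed for 30 min. Dose–response analysis.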

Experiment [9] addresses Plasminogen (Homo sapiens) (UniProt P00747). Description: Inhibition of human plasma plasmin upto 30 uM. The experiment is classed as cell-free.
The species entered for the next experiment is Bos taurus. The experiment is described as follows: Selectivity for bovine alpha chymotrypsin over bovine thrombin.

Activity calls are given as the source filed them. The rule behind the calls is not given here.

Plasminogen (Homo sapiens), sequence (P00747 97-580 limits assumed): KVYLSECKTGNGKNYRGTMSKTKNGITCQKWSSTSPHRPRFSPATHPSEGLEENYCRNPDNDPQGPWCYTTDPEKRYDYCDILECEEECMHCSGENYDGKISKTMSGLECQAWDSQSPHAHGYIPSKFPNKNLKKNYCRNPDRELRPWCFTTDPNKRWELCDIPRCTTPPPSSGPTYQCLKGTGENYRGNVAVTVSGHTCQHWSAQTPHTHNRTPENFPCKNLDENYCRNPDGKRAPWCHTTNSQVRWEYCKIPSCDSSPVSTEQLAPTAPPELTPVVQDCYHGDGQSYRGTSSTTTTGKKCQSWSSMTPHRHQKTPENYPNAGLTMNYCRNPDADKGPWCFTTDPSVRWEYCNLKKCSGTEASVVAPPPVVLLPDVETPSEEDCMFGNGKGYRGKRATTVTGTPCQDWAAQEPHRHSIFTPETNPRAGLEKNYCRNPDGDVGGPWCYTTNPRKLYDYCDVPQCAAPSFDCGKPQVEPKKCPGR
Plasminogen (Homo sapiens), sequence (P00747 581-810 limits assumed): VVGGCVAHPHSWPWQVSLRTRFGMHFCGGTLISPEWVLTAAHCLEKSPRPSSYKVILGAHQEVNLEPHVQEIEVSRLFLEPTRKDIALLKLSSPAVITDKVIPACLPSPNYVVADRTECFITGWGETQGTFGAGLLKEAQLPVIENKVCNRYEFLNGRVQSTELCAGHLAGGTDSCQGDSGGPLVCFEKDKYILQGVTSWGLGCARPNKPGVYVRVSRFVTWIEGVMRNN

A word on the IC50: it is the midpoint of a concentration-inhibition curve. A lower IC50 goes with higher potency. Regarding `C/C=C1\NC(=O)[C@@H](NC(=O)[C@H](CCc2ccc(O)cc2)NC(=O)[C@H](C)NC(=O)[C@H](O)COS(=O)(=O)O)[C@@H](C)OC(=O)[C@H](C(C)C)NC(=O)[C@H](Cc2ccc(O)cc2)N(C)C(=O)[C@H](Cc2ccccc2)N2C(=O)[C@H](CC[C@H]2O)NC1=O` [LYNGBYASTATIN 4], the half-maximal inhibitory concentration (IC50) in experiment [1] is 30 nM; in [6], 300 nM. Moreover, the outcome (at Prothrombin (Bos taurus); in the experiment listed under Sus scrofa [8]; in experiment [9]) was inactive. Moreover, the Selectivity ratio in the experiment filed under Sus scrofa [2] was more than 1000; in experiment [3], more than 100; in experiment [4], more than 1000; in experiment [5] it was more than 100; in experiment [7] it was more than 1000; in the experiment listed under Bos taurus, more than 100.

These data come from ChEMBL document CHEMBL1139214, “Lyngbyastatin 4, a dolastatin 13 analogue with elastase and chymotrypsin inhibitory activity from the marine cyanobacterium Lyngbya confervoides” (J Nat Prod, 2007).
